Test results as given in ChEMBL document CHEMBL2062386, “Discovery of LFF571: an investigational agent for Clostridium difficile infection” (J Med Chem, 2012).
≈ marks a conversion by molar mass, not a printed value.

Key:
Enterococcus faecium = experiment: Antibacterial activity against Enterococcus faecium 7130724 by broth microdilution method; assay type: functional
Enterococcus faecalis = experiment: Antibacterial activity against Enterococcus faecalis ATCC 29212 by broth microdilution method; assay type: functional
Summary of the method: (§1)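 Broth microdilution MICs were run per CLSI M07-A8 (2009). The strain panel included C. difficile ATCC 43255, E. faecalis ATCC 29212 and S. pyogenes ATCC BAA-595.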

Staphylococcus aureus = experiment: Antibacterial activity against Staphylococcus aureus A4.018 by broth microdilution method; assay type: functional
Streptococcus pyogenes = experiment: Antibacterial activity against Streptococcus pyogenes ATCC BAA-595 by broth microdilution method; assay type: functional; summary of the method: as §1
[1] = Antibacterial activity against Clostridium difficile ATCC 43255 by broth microdilution method; assay type: functional; details: Clostridioides difficile; summary of the method: as §1
Escherichia coli [2] = experiment: Inhibition of protein synthesis in Escherichia coli S30 extract at 2 uM after 75 mins by luciferase based luminescence assay relative to GE2270A; assay type: functional
[3] = Binding affinity to Escherichia coli GDPNP-labelled EF-Tu by surface plasmon resonance analysis
Escherichia coli [4] = experiment: Inhibition of protein synthesis in Escherichia coli S30 extract after 75 mins by luciferase based luminescence assay relative to GE2270A; assay type: functional, organism-based

In the case of `CNC(=O)C[C@@H]1NC(=O)c2csc(n2)-c2ccc(-c3nc(C4=N[C@H](C(=O)N5CCC[C@H]5C(N)=O)CO4)cs3)nc2-c2csc(n2)-c2csc(n2)[C@H]([C@@H](O)c2ccccc2)NC(=O)CNC(=O)c2nc(sc2COC)[C@H](C(C)C)NC(=O)c2nc1sc2C`, the MIC (Enterococcus faecium) is reported as 0.25 µg/mL (≈ 0.194 µM), the MIC (Enterococcus faecalis) is reported as 0.5 µg/mL (≈ 0.387 µM) and the MIC (Staphylococcus aureus) is reported as 0.25 µg/mL (≈ 0.194 µM). For the same compound, the MIC (Streptococcus pyogenes) was 1 µg/mL (≈ 0.775 µM), the MIC [1] was 0.015 µg/mL (≈ 0.0116 µM) and the inhibition at 2 µM (Escherichia coli [2]) was 30%. It also gave a Kd [3] of 3 nM and an IC50 (Escherichia coli [4]) of 2000 nM.
